Laboratory results as given in ChEMBL document CHEMBL3045605, “Synthesis and anticancer evaluation of novel 3,5-diaryl-thiazolo[4,5-d]pyrimidin-2-one derivatives” (2013).

Legend:
Assay type in all cases: functional
[1] = tested on: HT-29; experiment: Anticancer activity against Homo sapiens (human) HT-29 cells assessed as cell growth at 10 uM by SRB assay; details: read-out: Activity
Outline: (§1)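 NCI 60-cell human tumour panel (nine cancer types) screened at one concentration, 10−5 M. Cell growth estimated by sulforhodamine B protein staining and reported as percent growth of treated cells relative to untreated controls.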

[2] = tested on: HCT-116; experiment: Anticancer activity against Homo sapiens (human) HCT116 cells assessed as cell growth at 10 uM by SRB assay; details: read-out: Activity; outline: as §1
[3] = tested on: HCC 2998; experiment: Anticancer activity against Homo sapiens (human) HCC2998 cells assessed as cell growth at 10 uM by SRB assay; details: read-out: Activity; outline: as §1
[4] = tested on: NCI-H522; experiment: Anticancer activity against Homo sapiens (human) NCI-H522 cells assessed as cell growth at 10 uM by SRB assay; details: read-out: Activity
Outline: (§2)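 Single-dose screen in the NCI 60-human-tumour-cell-line panel (nine cancer types) at 10−5 M. Cell growth was estimated by sulforhodamine B protein staining and reported as percent growth of treated cells relative to untreated controls.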

[5] = Anticancer activity against Homo sapiens (human) NCI-322M cells assessed as cell growth at 10 uM by SRB assay; details: read-out: Activity; outline: as §2
[6] = tested on: MOLT-4; experiment: Anticancer activity against Homo sapiens (human) MOLT4 cells by SRB assay
Outline: (§3)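 Five-dose NCI 60-cell-line panel testing at tenfold dilutions from 10−4 to 10−8 M, with growth read by sulforhodamine B protein staining. For each cell line: GI50 is the molar concentration giving half growth inhibition; TGI is total growth inhibition (cytostatic); LC50 is the molar concentration killing 50% of the initial cells (cytotoxic).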

[7] = tested on: HOP-62; experiment: Anticancer activity against Homo sapiens (human) HOP62 cells assessed as cell growth at 10 uM by SRB assay; details: read-out: Activity; outline: as §1
[8] = tested on: MOLT-4; experiment: Anticancer activity against Homo sapiens (human) MOLT4 cells assessed as cell growth at 10 uM by SRB assay; details: read-out: Activity; outline: as §2
[9] = tested on: CCRF-CEM; experiment: Anticancer activity against Homo sapiens (human) CCRF-CEM cells assessed as cell growth at 10 uM by SRB assay; details: read-out: Activity; outline: as §1
[10] = tested on: 786-0; experiment: Anticancer activity against Homo sapiens (human) 786-0 cells by SRB assay
Outline: (§4)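 NCI 60-line panel, five tenfold dilutions from 10−4 to 10−8 M, growth read by sulforhodamine B staining against untreated controls. From the dose–response per line: GI50 (molar concentration giving half growth inhibition), TGI (molar concentration giving total growth inhibition, cytostatic) and LC50 (molar concentration killing 50% of initial cells, cytotoxic).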

[11] = tested on: OVCAR-8; experiment: Anticancer activity against Homo sapiens (human) OVCAR8 cells by SRB assay; outline: as §3
[12] = tested on: OVCAR-5; experiment: Anticancer activity against Homo sapiens (human) OVCAR5 cells by SRB assay; details: read-out: pTGI (converted); outline: as §3
[13] = tested on: IGROV-1; experiment: Anticancer activity against Homo sapiens (human) IGROV1 cells by SRB assay; outline: as §4
[14] = tested on: UACC-62; experiment: Anticancer activity against Homo sapiens (human) UACC62 cells by SRB assay
Outline: (§5)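 NCI five-dose follow-up on the 60-line human tumour panel at tenfold dilutions from 10−4 to 10−8 M, with growth read by sulforhodamine B protein assay against untreated controls. For each cell line, GI50 (half growth inhibition), TGI (total growth inhibition) and LC50 (50% death of initial cells) are calculated as molar concentrations.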

[15] = tested on: MDA-MB-435; experiment: Anticancer activity against Homo sapiens (human) MDA-MB-435 cells by SRB assay; outline: as §3
[16] = tested on: M14; experiment: Anticancer activity against Homo sapiens (human) M14 cells by SRB assay; outline: as §4
[17] = tested on: SF-295; experiment: Anticancer activity against Homo sapiens (human) SF295 cells by SRB assay; outline: as §3
[18] = tested on: KM12; experiment: Anticancer activity against Homo sapiens (human) KM12 cells by SRB assay; outline: as §4
[19] = tested on: SW-620; experiment: Anticancer activity against Homo sapiens (human) SW620 cells by SRB assay; outline: as §5
[20] = tested on: HCT-15; experiment: Anticancer activity against Homo sapiens (human) HCT15 cells by SRB assay; outline: as §4
[21] = tested on: HCC 2998; experiment: Anticancer activity against Homo sapiens (human) HCC2998 cells by SRB assay; outline: as §4
[22] = tested on: OVCAR-8; experiment: Anticancer activity against Homo sapiens (human) OVCAR8 cells assessed as cell growth at 10 uM by SRB assay; details: read-out: Activity; outline: as §2
[23] = tested on: OVCAR-3; experiment: Anticancer activity against Homo sapiens (human) OVCAR3 cells assessed as cell growth at 10 uM by SRB assay; details: read-out: Activity; outline: as §2
[24] = tested on: OVCAR-4; experiment: Anticancer activity against Homo sapiens (human) OVCAR4 cells assessed as cell growth at 10 uM by SRB assay; details: read-out: Activity; outline: as §2
[25] = tested on: UACC-62; experiment: Anticancer activity against Homo sapiens (human) UACC62 cells assessed as cell growth at 10 uM by SRB assay; details: read-out: Activity
Outline: (§6)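 NCI 60-cell human tumour panel (leukemia, melanoma, lung, colon, CNS, breast, ovarian, prostate, renal lines) given a single 10−5 M dose. Growth is expressed as percent growth of treated cells relative to untreated controls, with cell growth/viability estimated by sulforhodamine B protein staining.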

[26] = tested on: SK-MEL-5; experiment: Anticancer activity against Homo sapiens (human) SK-MEL-5 cells assessed as cell growth at 10 uM by SRB assay; details: read-out: Activity; outline: as §2
[27] = tested on: KM12; experiment: Anticancer activity against Homo sapiens (human) KM12 cells assessed as cell growth at 10 uM by SRB assay; details: read-out: Activity; outline: as §1
[28] = tested on: SW-620; experiment: Anticancer activity against Homo sapiens (human) SW620 cells assessed as cell growth at 10 uM by SRB assay; details: read-out: Activity; outline: as §6
[29] = tested on: MCF7; experiment: Anticancer activity against Homo sapiens (human) MCF7 cells by SRB assay; outline: as §4
[30] = tested on: DU-145; experiment: Anticancer activity against Homo sapiens (human) DU145 cells by SRB assay; outline: as §4
[31] = tested on: PC-3; experiment: Anticancer activity against Homo sapiens (human) PC3 cells by SRB assay; outline: as §3
[32] = tested on: T47D; experiment: Anticancer activity against Homo sapiens (human) T47D cells assessed as cell growth at 10 uM by SRB assay; details: read-out: Activity; outline: as §6
[33] = tested on: MCF7; experiment: Anticancer activity against Homo sapiens (human) MCF7 cells assessed as cell growth at 10 uM by SRB assay; details: read-out: Activity; outline: as §1
[34] = tested on: DU-145; experiment: Anticancer activity against Homo sapiens (human) DU145 cells assessed as cell growth at 10 uM by SRB assay; details: read-out: Activity; outline: as §1
[35] = tested on: RXF 393; experiment: Anticancer activity against Homo sapiens (human) RXF393 cells assessed as cell growth at 10 uM by SRB assay; details: read-out: Activity; outline: as §2
[36] = tested on: UO-31; experiment: Anticancer activity against Homo sapiens (human) UO31 cells assessed as cell growth at 10 uM by SRB assay; details: read-out: Activity; outline: as §6
[37] = tested on: TK-10; experiment: Anticancer activity against Homo sapiens (human) TK10 cells assessed as cell growth at 10 uM by SRB assay; details: read-out: Activity; outline: as §6
[38] = tested on: CAKI-1; experiment: Anticancer activity against Homo sapiens (human) CAKI-1 cells assessed as cell growth at 10 uM by SRB assay; details: read-out: Activity; outline: as §1
[39] = read-out: pLC50 (the source's name) (converted)

Structure (SMILES): O=c1sc2c(Cl)nc(-c3ccccc3)nc2n1-c1ccccc1
- growth at 10 µM [1]: 10%
- growth at 10 µM [2]: -53%
- growth at 10 µM [3]: 90%
- growth at 10 µM [4]: -65%
- growth at 10 µM [5]: 62%
- GI50 [6]: 12.9 µM
- growth at 10 µM [7]: 15%
- growth at 10 µM [8]: 54%
- growth at 10 µM [9]: 23%
- GI50 [10]: 7.08 µM
- TGI ([10]; read-out: pTGI (converted)): 56.2 µM
- GI50 [11]: 2.04 µM
- TGI ([11]; read-out: pTGI): 43.7 µM
- TGI [12]: 45.7 µM
- GI50 [13]: 1.78 µM
- LC50 [13]: 18.2 µM
- TGI ([13]; read-out: pTGI (converted)): 4.79 µM
- GI50 [14]: 20 µM
- GI50 [15]: 4.9 µM
- TGI ([15]; read-out: pTGI (converted)): 45.7 µM
- GI50 [16]: 3.8 µM
- TGI ([16]; read-out: pTGI (converted)): 35.5 µM
- GI50 [17]: 57.5 µM
- GI50 [18]: 81.3 µM
- GI50 [19]: 2.75 µM
- TGI ([19]; read-out: pTGI (converted)): 9.12 µM
- GI50 [20]: 4.68 µM
- GI50 [21]: 81.3 µM
- growth at 10 µM [22]: -45%
- growth at 10 µM [23]: -41%
- growth at 10 µM [24]: 31%
- growth at 10 µM [25]: 62%
- growth at 10 µM [26]: 60%
- growth at 10 µM [27]: 81%
- growth at 10 µM [28]: -4%
- GI50 [29]: 64.6 µM
- GI50 [30]: 4.68 µM
- CC50 [30, 39]: 81.3 µM
- TGI ([30]; read-out: pTGI (converted)): 23.4 µM
- GI50 [31]: 3.31 µM
- CC50 [31, 39]: 81.3 µM
- TGI ([31]; read-out: pTGI (converted)): 14.5 µM
- growth at 10 µM [32]: 57%
- growth at 10 µM [33]: 77%
- growth at 10 µM [34]: 34%
- growth at 10 µM [35]: -4%
- growth at 10 µM [36]: -79%
- growth at 10 µM [37]: 51%
- growth at 10 µM [38]: -30%
